Experimental findings from ChEMBL document CHEMBL2390882, “Synthesis and biological evaluation of novel thiazolidinone derivatives as potential anti-inflammatory agents” (Eur J Med Chem, 2013) are described below.

The inhibition is the relative decrease from the control value, in per cent. Broadly, the IC50 is the concentration that inhibits the measured activity by half.

In data set [1] the test system is RAW264.7. The data set can be described thus: Antiinflammatory activity in mouse RAW264.7 cells assessed as inhibition of LPS-induced TNFalpha release at 10 uM incubated for 2 hrs prior to LPS challenge measured after 22 hrs by ELISA relative to LPS-treated control. It counts as functional. The gist of the method: (§1)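 RAW 264.7 macrophages in DMEM with 10% heat-inactivated FBS, plated at 4.0×10⁵/plate overnight. Pretreated 2 h with compound at 10 µM (curcumin 10 µM as reference), then LPS 0.5 µg/ml for 22 h. Medium cytokine measured by mouse ELISA kit and normalized to cell-lysate total protein. Expressed as % of LPS control, mean ±SEM of 4 independent experiments.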
(In general: ELISA stands for enzyme-linked immunosorbent assay.)

For data set [2], the system named is RAW264.7. The data set can be described thus: Cytotoxicity against mouse RAW264.7 cells assessed as cell viability at 20 uM after 48 hrs by MTT assay. It counts as cell-based. The settings on record: raw264.7, 48 h. The gist of the method:
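RAW264.7 cells seeded at 5000/well in 1640 medium with 5% heat-inactivated serum and grown 24 h before treatment. Compounds (DMSO stock) tested at 20 µM final for 48 h. MTT (5 mg/ml in 0.9% NaCl) added for 3 h, formazan dissolved in DMSO, absorbance read at 570 nm.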
(Tetrazolium dyes change colour on reduction, which living cells bring about.)

For data set [3], the system named is RAW264.7. The data set can be described thus: Antiinflammatory activity in mouse RAW264.7 cells assessed as inhibition of LPS-induced IL6 release at 10 uM incubated for 2 hrs prior to LPS challenge measured after 22 hrs by ELISA relative to LPS-treated control. It counts as functional. The settings on record: for inhibition at 10 µM: Mus musculus, RAW264.7. Summed up: as §1

Data set [4] concerns Mus musculus. The experiment in a line: Antiinflammatory activity in LPS-treated C57BL/6 mouse assessed as survival rate at 15 mg/kg, ip administered 15 mins measured every 1 day for 7 days relative to LPS-treated control. It counts as functional. Particulars: C57BL/6, ip, route intraperitoneal. The gist of the method: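 Male C57BL/6 mice (18-22 g, acclimatized ≥7 days) got LPS 20 mg/kg i.v. and drug 15 mg/kg i.p. either 15 min before or 15 min after. The drug was given at 2 mg/mL in macrogol 15 hydroxystearate (5-10% final), with or without MCT (0.5-2%), dissolved at 37 °C. Controls received vehicle. Survival was recorded daily for 7 days, with 12 mice per group.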

Data set [5] relates to RAW264.7. The data set can be described thus: Antiinflammatory activity in mouse RAW264.7 cells assessed as inhibition of LPS-induced TNFalpha release incubated for 2 hrs prior to LPS challenge measured after 22 hrs by ELISA. It counts as functional, cell-based. Summed up:
(§2)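 RAW 264.7 cells plated at 1.2×10⁶/plate overnight, pretreated 2 h at 0.3, 1.1, 3.3 and 10 µM, then stimulated with LPS 0.5 µg/ml for 22 h. Secreted cytokine quantified by ELISA and normalized to total cell protein, given as % of LPS control. IC50 derived from the concentration-response, 3-5 independent experiments.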

Data set [6] deals with RAW264.7. The data set can be described thus: Antiinflammatory activity in mouse RAW264.7 cells assessed as inhibition of LPS-induced IL6 release incubated for 2 hrs prior to LPS challenge measured after 22 hrs by ELISA. The format is functional, cell-based. Summed up:
as §2

For data set [7], the system named is Mus musculus. The data set can be described thus: Antiinflammatory activity in C57BL/6 mouse assessed as decrease in LPS-induced septic death at 15 mg/kg, ip administered 15 mins prior to LPS challenge measured every 1 day for 7 days relative to LPS-treated control. The format is functional, organism-based. The arrangement: dose 15 mg/kg. The gist of the method: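 Male C57BL/6 mice, 18-22 g ([…]), acclimatized at least 7 days. Drug at 2 mg/mL in macrogol 15 hydroxystearate (5-10%) with or without MCT (0.5-2%), dosed i.p. 15 min before LPS (20 mg/kg i.v.). Vehicle controls received 10% solubilizer with 2% MCT. Survival recorded daily for 7 days, n=12 per group.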

Values joined by “and” are separate entries in the source; they are usually repeats but may differ in a detail not shown here. Equal values may be shown once. Active and inactive are the calls of the source. The rule behind the calls is not given here.

As to `O=c1/c(=C/c2ccc(N3CCOCC3)cc2)sc2ncnn12`, the inhibition at 10 µM in data set [1] and in data set [3] was above 50% each time. In data set [2], the Activity entry was “Non-toxic”.
Take `O=c1/c(=C/c2ccccc2Cl)sc2n1CCN=2`: the inhibition entry in data set [1] and in data set [3] was “Active” each time. The Activity result in data set [2] is “Non-toxic”.
As for `O=c1/c(=C/c2ccccc2[N+](=O)[O-])sc2nc3ccccc3n12`, the inhibition entry in data set [1] and in data set [3] was “Active” throughout. Further, the Activity result in data set [2] was “Non-toxic”.
For `CCOC(=O)C1=C(C)N=c2s/c(=C\c3cccc4ccccc34)c(=O)n2C1c1ccccc1` (centres undefined), the inhibition result in data set [1] and in data set [3] was “Active” each time. Moreover, the Activity result in data set [2] is reported as “Non-toxic”.
Turning to `CCOC(=O)C1=C(C)N=c2s/c(=C\c3ccc(C)cc3C)c(=O)n2C1c1ccccc1` (centres undefined), the inhibition entry in data set [1] and in data set [3] was “Active” each time. In addition, in data set [2], the Activity result is recorded as “Non-toxic”.
With `CCOC(=O)C1=C(C)N=c2s/c(=C\c3ccccc3Br)c(=O)n2C1c1ccccc1` (centres undefined), the inhibition result in data set [1] and in data set [3] was “Active” in each case. Moreover, the Activity result in data set [2] was “Non-toxic”.
For `CCOC(=O)C1=C(C)N=c2s/c(=C\c3ccc(N4CCOCC4)cc3)c(=O)n2C1c1ccccc1` (centres undefined), the inhibition at 10 µM in data set [1] came out at 62%; in data set [3] it was 92%. The survival at 15 mg/kg in data set [4] was 70%. The IC50 in data set [5] is 4.17 µM; in data set [6] it was 0.83 µM. Further, the inhibition result in data set [5] and in data set [6] was “Dose-dependent effect” each time. Moreover, the Activity entry in data set [2] is given as “Non-toxic”. Moreover, the outcome in data set [7] was inactive.
In the case of `COc1cc(/C=c2\sc3nc4ccccc4n3c2=O)ccc1O`, the inhibition result in data set [1] and in data set [3] was “Active” throughout. For the same compound, in data set [2], the Activity result is given as “Non-toxic”.
Regarding `CCOC(=O)C1=C(C)N=c2s/c(=C\c3cccn3C)c(=O)n2C1c1ccccc1` (centres undefined), in data set [1], the inhibition at 10 µM is 60%. The values for the IC50 in data set [5] and in data set [6] were above 10 µM and 6.39 µM, respectively. Further, the Activity result in data set [2] is reported as “Non-toxic”. Also, the “inhibition (INH)” value in data set [3] is 50% and 87%.
Consider `Cc1ccc(/C=c2\sc3n(c2=O)CCN=3)s1`, for which the inhibition at 10 µM in data set [1] is above 50%. Moreover, in data set [2], the Activity entry is on record as “Non-toxic”. Moreover, the inhibition result in data set [3] was “Active”.
`Cc1ccc(/C=c2\sc3nc4ccccc4n3c2=O)s1`: the inhibition result in data set [1] and in data set [3] was “Active” in each case. In addition, in data set [2], the Activity result is recorded as “Non-toxic”.
In the case of `COc1ccccc1/C=c1\sc2nc3ccccc3n2c1=O`, the inhibition entry in data set [1] and in data set [3] was “Active” each time. Also, in data set [2], the Activity result was “Non-toxic”.
As for `COc1cccc(/C=c2\sc3ncnn3c2=O)c1OC`, the inhibition entry in data set [1] and in data set [3] was “Active” in each case. Also, the Activity result in data set [2] is on record as “Non-toxic”.
In the case of `O=c1/c(=C/c2cccc(Cl)c2Cl)sc2nc3ccccc3n12`, the inhibition result in data set [1] and in data set [3] was “Active” throughout. Moreover, the Activity result in data set [2] is “Non-toxic”.
Turning to `CCOC(=O)C1=C(C)N=c2s/c(=C\c3ccccc3F)c(=O)n2C1c1ccccc1` (centres undefined), the inhibition result in data set [1] and in data set [3] was “Active” throughout. In addition, the Activity entry in data set [2] is on record as “Non-toxic”.
On to `CCOC(=O)C1=C(C)N=c2s/c(=C\c3cccc(OC)c3O)c(=O)n2C1c1ccccc1` (centres undefined), for which the inhibition entry in data set [1] and in data set [3] was “Active” in each case. In addition, the Activity entry in data set [2] is reported as “Non-toxic”.
Turning to `COc1ccc(/C=c2\sc3nc4ccccc4n3c2=O)cc1O`, the inhibition result in data set [1] and in data set [3] was “Active” in each case. Further, the Activity result in data set [2] is on record as “Non-toxic”.
In the case of `Cn1cccc1/C=c1\sc2n(c1=O)CCN=2`, the inhibition at 10 µM in data set [1] and in data set [3] was above 50% each time. In addition, the Activity result in data set [2] is “Non-toxic”.
For the compound `O=c1/c(=C/c2c[nH]c3ccccc23)sc2nc3ccccc3n12`, in data set [1], the inhibition entry was “Active”. Also, the Activity result in data set [2] is “Non-toxic”. The inhibition at 10 µM in data set [3] is above 50%.
In the case of `O=c1/c(=C/c2ccccc2F)sc2nc3ccccc3n12`, the inhibition result in data set [1] and in data set [3] was “Active” throughout. Further, the Activity result in data set [2] is on record as “Non-toxic”.
With `O=c1/c(=C/c2ccc(N3CCOCC3)cc2)sc2nc3ccccc3n12`, the inhibition result in data set [1] and in data set [3] was “Active” in each case. Also, in data set [2], the Activity entry is on record as “Non-toxic”.
On to `O=c1/c(=C/c2cccs2)sc2nc3ccccc3n12`, for which the inhibition result in data set [1] and in data set [3] was “Active” throughout. For the same compound, the Activity result in data set [2] is recorded as “Non-toxic”.
With `O=c1/c(=C/c2c[nH]c3ccccc23)sc2ncnn12`, the inhibition result in data set [1] is “Active”. Further, the Activity result in data set [2] is reported as “Non-toxic”. Besides, in data set [3], the inhibition at 10 µM was above 50%.
`O=c1/c(=C/c2ccccc2Cl)sc2nc3ccccc3n12`: the inhibition result in data set [1] and in data set [3] was “Active” each time. The Activity entry in data set [2] is on record as “Non-toxic”.
As for `CCOc1ccc(Br)cc1/C=c1\sc2nc3ccccc3n2c1=O`, the inhibition result in data set [1] and in data set [3] was “Active” each time. Besides, the Activity entry in data set [2] is reported as “Non-toxic”.
For `O=c1/c(=C/c2ccccc2Br)sc2ncnn12`, the inhibition at 10 µM in data set [1] and in data set [3] was above 50% in each case. The Activity entry in data set [2] is given as “Non-toxic”.
Turning to `Cc1ccc(/C=c2\sc3ncnn3c2=O)s1`, the inhibition result in data set [1] and in data set [3] was “Active” each time. The Activity entry in data set [2] was “Non-toxic”.
Regarding `O=c1/c(=C/c2ccc(N3CCOCC3)cc2)sc2n1CCN=2`, in data set [1], the inhibition entry was “Active”. The Activity result in data set [2] was “Non-toxic”. The inhibition at 10 µM in data set [3] is above 50%.
For the compound `CCOC(=O)C1=C(C)N=c2s/c(=C\c3ccc(C)s3)c(=O)n2C1c1ccccc1` (centres undefined), in data set [1], the inhibition entry is “Active”. Besides, the Activity result in data set [2] is given as “Non-toxic”. Moreover, the inhibition at 10 µM in data set [3] was above 50%.
Consider `Cc1ccc(/C=c2\sc3nc4ccccc4n3c2=O)c(C)c1`, for which the inhibition result in data set [1] and in data set [3] was “Active” in each case. Moreover, in data set [2], the Activity result is on record as “Non-toxic”.
For `O=c1/c(=C/c2ccccc2Br)sc2nc3ccccc3n12`, the inhibition entry in data set [1] and in data set [3] was “Active” each time. The Activity result in data set [2] is given as “Non-toxic”.
In the case of `O=c1/c(=C/c2ccc3ccccc3c2)sc2nc3ccccc3n12`, the inhibition entry in data set [1] and in data set [3] was “Active” in each case. The Activity entry in data set [2] is on record as “Non-toxic”.
